# Experimental data pooled from the literature.
# Each line is one published result; the experiments were not run side by side.
# MTNR1B: Melatonin receptor type 1B (MTNR1B, Homo sapiens, UniProt P49286)
# BAZ1A: Bromodomain adjacent to zinc finger domain protein 1A (BAZ1A, Homo sapiens, UniProt Q9NRL2)
# CDK7 with cyclin H: Cyclin-dependent kinase 7, with cyclin H (CDK7, Homo sapiens, UniProt P50613)
Structure (SMILES),target,test,test system,setting,measurement,value
CCc1ccc2scc(CCNC(C)=O)c2c1,MTNR1B,"cAMP, agonist, TR-FRET",CHO-K1,20 min,Emax,75%
Cc1ccc(S(=O)(=O)NCC(=O)N2CCC[C@H]2C(=O)N[C@@H](CCCN=C(N)N)C(=O)Nc2ccc([N+](=O)[O-])cc2)cc1,"Prothrombin (F2, Homo sapiens, UniProt P00734)","enzyme activity, substrate, absorbance",,,Km,26.3 µM
C[S+]([O-])c1ccc(-c2nc(-c3ccncc3)c(-c3ccc(F)cc3)[nH]2)cc1 (stereo not shown),BAZ1A,"thermal stability, DSF",,10 µM,ΔTm,1.03 °C
COc1ccc2ncn(CCNC(C)=O)c2c1,MTNR1B,"GTPγS binding, agonist, radiometric",,cell membranes,Emax,89%
COc1cc2c(cc1OC)[C@@H]1Cc3ccc(OC)c(OC)c3CN1CC2,CDK7 with cyclin H,"enzyme activity, inhibitor, ADP detection",,10 µM,inhibition,-19%
c1ccc(-c2nc(NCC(c3ccccc3)c3ccccc3)c3ccccc3n2)cc1,"Sodium-dependent dopamine transporter (Slc6a3, Rattus norvegicus, UniProt P23977)","transporter uptake, inhibitor, radiometric",,12.8 µM,remaining activity,30%
Cc1ccc(C(=O)Nc2ccc(CN3CCN(C)CC3)c(C(F)(F)F)c2)cc1C#Cc1cnc2cccnn12,"Serine/threonine-protein kinase RIO3 (RIOK3, Homo sapiens, UniProt O14730)","enzyme activity, inhibitor",,23.5 nM,remaining activity,93%
C[C@@H]1C(=O)O[C@H]2C[C@@]34[C@H]5C[C@@H](C(C)(C)C)[C@]36[C@@H](OC(=O)[C@@H]6O)O[C@@]4(C(=O)O5)[C@]21O,CDK7 with cyclin H,"enzyme activity, inhibitor, ADP detection",,10 µM,inhibition,35.3%
COCC(CNC(C)=O)c1cccc2ccc(OC)cc12 (stereo not shown),MTNR1B,"cAMP, agonist, TR-FRET",CHO-K1,20 min,Emax,67%
C[C@]12CC[C@@H]3c4ccc(O)cc4CC[C@H]3[C@@H]1CC[C@@H]2O,CDK7 with cyclin H,"enzyme activity, inhibitor, ADP detection",,10 µM,inhibition,38.3%
Oc1ccc(-c2nc(-c3ccncc3)c(-c3ccc(F)cc3)[nH]2)cc1,BAZ1A,"thermal stability, DSF",,10 µM,ΔTm,0.34 °C
O=c1cc(CO)occ1O,CDK7 with cyclin H,"enzyme activity, inhibitor, ADP detection",,10 µM,inhibition,21.3%
COc1cc2c(CCNC(C)=O)c[nH]c2cc1I,MTNR1B,"β-arrestin recruitment, agonist",MT2,90 min,Emax,101%
